Results: PubChem BioAssay AID602394 (Broad Institute, 2012)
“And” between values parts separate entries of the source, which are not always exact repeats. Equal entries are not always repeated. The source made the active and inactive calls.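 The calls were made as follows: active = falling signal, meaning toxicity, with AC50 at or below twice the top valid dose for that sample; inconclusive = flat curve showing 30 to 70% toxicity, or poor fit; inactive = the rest.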

System: not listed separately
Experiment: mammalian cell viability loss – dry powder, set 2, plate reader, cytotoxicity control for antifungal single agent project, dose response (AID 602394)
Details: NIH 3T3 fibroblast viability, Alamar Blue fluorescence, 48 h; at 2.6 µM (top of the series)
In short: (§1)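 System: NIH 3T3 mouse fibroblast cells / Controls: 10 µM geldanamycin control / Doses: compound dilution series, highest final concentration 26 µM / Timing: 48 h compound exposure at 37 °C, then 2–3 h dye incubation / Measured by: Alamar Blue fluorescence, Ex 544/Em 590 nm / Medium: Optimem plus 2.5% FBS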
For CC1/C=C/C=C\C=C\C=C\C=C\C=C\C=C\C(O[C@H]2OC(C)C(O)C(N)C2O)CC2OC(O)(CC(O)CC(O)C(O)CCC(O)CC(O)CC(=O)OC(C)C(C)C1O)CC(O)C2C(=O)O (stereo partly drawn), the activity change, negative = toxicity was -14.9% (inactive).

Same assay, conditions: NIH 3T3 fibroblast viability, Alamar Blue fluorescence, 48 h; at 26 µM (top of the series)
For CCOC(=O)N1C(=O)C2(CCCCC2)N(C(C)C)C1=S, the activity change, negative = toxicity was -8.87% (inactive). In the case of CCOC(=O)N1C(=O)N(c2ccc(C)cc2)C2(CCCCC2)C1=O, the activity change, negative = toxicity is reported as 7.79% (inactive). With Cc1ccc(N2C(=S)NC(=O)C23CCOCC3)cc1 the activity change, negative = toxicity was 29.4% (inactive). In the case of CC(C)N1C(=S)NC(=O)C12CCCCC2, the activity change, negative = toxicity is reported as 47.5% (inactive). In the case of O=C1NC(=S)N(c2ccccc2)C12CCCCC2, the activity change, negative = toxicity is reported as 52.9% (inactive). With CCOC(=O)N1C(=S)NC(=O)C12CCCCC2 the activity change, negative = toxicity was 2.71% (inactive). In the case of CCCc1ccc(N2C(=S)N(C(=O)OCC)C(=O)C23CCCCC3)cc1, the activity change, negative = toxicity is reported as -15.8% (inactive). For CCOC(=O)N1C(=O)C2(CCCCC2)N(Cc2ccccc2)C1=S, the activity change, negative = toxicity was -2.91% (inactive). For O=C1NC(=S)NC12CCCCC2, the activity change, negative = toxicity was 3.57% (inactive). For Cc1ccc(N2C(=S)N(S(C)(=O)=O)C(=O)C23CCCCC3)cc1, the activity change, negative = toxicity was -8.26% (inactive). In the case of CCOC(=O)N1C(=O)C2(CCCCC2)N(c2ccc(C#N)cc2)C1=S, the activity change, negative = toxicity is reported as 10.9% (inactive). With CCCCN1C(=O)N(c2ccc(C)cc2)C2(CCCCC2)C1=O the activity change, negative = toxicity was -35.3% (inactive). For Cc1ccc(N2C(=O)NC(=O)C23CCCCC3)cc1, the activity change, negative = toxicity was -10.2% (inactive). With CCOC(=O)N1C(=O)C2(CCCCC2)N(c2ccccc2)C1=S the activity change, negative = toxicity was 17.3% (inactive). In the case of O=C1NC(=S)N(c2ccc(F)cc2)C12CCCCC2, the activity change, negative = toxicity is reported as 10.6% (inactive). In the case of Cc1ccc(N2C(=S)NC(=O)C23CCCCC3)cc1, the activity change, negative = toxicity is reported as 12.5% (inactive). With CCOC(=O)N1C(=O)C2(CCOCC2)N(c2ccc(C)cc2)C1=S the activity change, negative = toxicity was 8.99% (inactive). For O=C1NC(=S)N(Cc2ccccc2)C12CCCCC2, the activity change, negative = toxicity was 5.77% (inactive). With Cc1ccc(N2C(=S)NC(=O)C2(C)C)cc1 the activity change, negative = toxicity was -5% (inactive). With CCOC(=O)N1C(=O)C(C)(C)N(c2ccc(C)cc2)C1=S the activity change, negative = toxicity was 14.6% (inactive). With Cc1ccc(N2C(=S)N(C)C(=O)C23CCCCC3)cc1 the activity change, negative = toxicity was -4.95% (inactive) and -14.4% (inactive). For CCOC(=O)N1C(=O)C2(CCCCC2)NC1=S, the activity change, negative = toxicity was 4.41% (inactive). With Cc1ccc(N2CC(=O)NC2=O)cc1 the activity change, negative = toxicity was 22.5% (inactive). In the case of CCOC(=O)N1C(=O)C2(CCC2)N(c2ccc(C)cc2)C1=S, the activity change, negative = toxicity is reported as -6.41% (inactive). With Cc1ccc(N2C(=O)N(C)C(=O)C23CCCCC3)cc1 the activity change, negative = toxicity was -27.1% (inactive). For Cc1ccc(N2C(=O)C(=O)NC2=S)cc1, the activity change, negative = toxicity was 3.56% (inactive). With Cc1ccc(N2C(=S)N(C(=O)Oc3ccccc3)C(=O)C23CCCCC3)cc1 the activity change, negative = toxicity was 0.942% (inactive). With Cc1ccc(N2C(=S)NC(=O)C23CCC3)cc1 the activity change, negative = toxicity was 25% (inactive). For CCOC(=O)N1C(=O)C2(CCCCC2)N(c2ccc(F)cc2)C1=S, the activity change, negative = toxicity was -18.1% (inactive). With CCOC(=O)N1C(=O)C2(CCCCC2)N(c2ccc(OC)cc2)C1=S the activity change, negative = toxicity was 21.1% (inactive). For Cc1ccc(N2C(=O)C3(CCCCC3)NC2=S)cc1, the activity change, negative = toxicity was -13% (inactive). For CCOC(=O)N1C(=O)C2(CCCCC2)N(c2ccccc2C)C1=S, the activity change, negative = toxicity was -14% (inactive). For CCOC(=O)N1C(=O)C2(CCCC2)N(c2ccc(C)cc2)C1=S, the activity change, negative = toxicity was 8.13% (inactive).

System: NIH 3T3 fibroblast viability, Alamar Blue fluorescence, 48 h
Experiment: as above
Details: not given
In short: as §1
Compound CCCCN1C(=O)N(c2ccc(C)cc2)C2(CCCCC2)C1=S has an AC50 of 20.9 µM. For CCOC(=O)N1C(=O)C2(CCCCC2)N(c2ccc(-c3ccccc3)cc2)C1=S, the AC50 was 9.81 µM. In the case of CCOC(=O)N1C(=O)C2(CCCCC2)N(c2ccc(C(F)(F)F)cc2)C1=S, the AC50 is reported as 12.5 µM. In the case of CCOC(=O)N1C(=O)C2(CCCCC2)N(c2cccc(C)c2)C1=S, the AC50 is reported as 24.2 µM. In the case of Cc1ccc(N2CC(=O)NC2=S)cc1, the AC50 is reported as 20.7 µM. For Cc1ccc(N2C(=S)N(C(=O)OC(C)C)C(=O)C23CCCCC3)cc1, the AC50 was > 52 µM (inactive). For CCOC(=O)N1C(=O)C2(CCCCC2)N(c2ccc(Cl)cc2)C1=S, the AC50 was 22.3 µM. CCOC(=O)N1C(=O)C2(CCCCC2)N(c2ccc(C(C)C)cc2)C1=S gave an AC50 of 13.8 µM. For CCCCN1C(=O)C2(CCCCC2)N(c2ccc(C)cc2)C1=S, the AC50 was 24.2 µM. CCOC(=O)N1C(=O)C2(CCCCC2)N(c2ccc(C(C)(C)C)cc2)C1=S showed an AC50 of 16.5 µM. With CCOC(=O)N1C(=S)N(c2ccc(C)cc2)C2(CCCCC2)C1=NCc1ccccc1 the AC50 was > 52 µM (inactive). CCOC(=O)N1C(=O)C2(CCCCC2)N(c2ccc(CC)cc2)C1=S gave an AC50 of 19.5 µM. In the case of Cc1ccc(N2C(=S)N(C(=O)OCc3ccccc3)C(=O)C23CCCCC3)cc1, the AC50 is reported as 6.98 µM. CCCC(=O)N1C(=O)C2(CCCCC2)N(c2ccc(C)cc2)C1=S showed an AC50 of 18.8 µM.
